The values below come from ChEMBL document CHEMBL3734718, “Development of new highly potent imidazo[1,2-b]pyridazines targeting Toxoplasma gondii calcium-dependent protein kinase 1” (Eur J Med Chem, 2015).

The target of data set [1] is T1, Serine/threonine-protein kinase haspin (Homo sapiens, UniProt Q8TF76).
T1 sequence (Q8TF76 whole entry): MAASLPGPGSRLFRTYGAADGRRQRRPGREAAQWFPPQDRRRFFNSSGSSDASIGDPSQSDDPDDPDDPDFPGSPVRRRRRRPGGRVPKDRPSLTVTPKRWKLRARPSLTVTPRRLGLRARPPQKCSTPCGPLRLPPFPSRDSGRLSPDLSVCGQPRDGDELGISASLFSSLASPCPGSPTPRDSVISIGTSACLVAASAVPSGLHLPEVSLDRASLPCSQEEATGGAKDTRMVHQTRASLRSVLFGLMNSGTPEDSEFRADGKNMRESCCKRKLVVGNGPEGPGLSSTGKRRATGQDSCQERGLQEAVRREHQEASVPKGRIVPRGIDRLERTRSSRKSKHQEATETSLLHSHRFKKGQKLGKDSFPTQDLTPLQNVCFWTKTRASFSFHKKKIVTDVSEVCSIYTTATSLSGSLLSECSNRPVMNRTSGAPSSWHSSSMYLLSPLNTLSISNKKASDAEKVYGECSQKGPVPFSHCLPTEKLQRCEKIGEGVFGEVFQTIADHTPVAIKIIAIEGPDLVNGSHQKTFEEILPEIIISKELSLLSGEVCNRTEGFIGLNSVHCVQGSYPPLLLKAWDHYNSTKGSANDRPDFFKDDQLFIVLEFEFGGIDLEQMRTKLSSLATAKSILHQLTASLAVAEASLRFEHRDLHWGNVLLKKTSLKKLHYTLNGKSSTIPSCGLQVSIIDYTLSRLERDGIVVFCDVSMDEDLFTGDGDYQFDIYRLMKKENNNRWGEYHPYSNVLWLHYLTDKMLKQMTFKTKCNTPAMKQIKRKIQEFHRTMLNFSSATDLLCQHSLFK
The data set can be described thus: Inhibition of human recombinant haspin kinase domain expressed in Escherichia coli BL21-KRX using histone H3 (1 to 21) peptide substrate after 30 mins by scintillation and luminescence counting method in the presence of [gamma-33P]ATP.

Data set [2] is described as follows: Inhibition of porcine brain CK1-delta/epsilon using CKS peptide substrate after 30 mins by scintillation and luminescence counting method in presence of [gamma-33P]ATP. Also noted: species or system Sus scrofa.
Data set [3] in a line: Cytotoxicity against HFF assessed as cell proliferation after 96 hrs by alamar blue reduction assay. The format is cell-based. The settings on record: human, HFF cells. The method, boiled down: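 Non-specific toxicity to HFF host cells was measured by Alamar Blue reduction as a quantitative read-out of cell proliferation, with the CC50 derived.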
For orientation: The colour change of resazurin is a common sign of viable cells or microbes.

The target in data set [4] is Receptor-interacting serine/threonine-protein kinase 3 (Homo sapiens, UniProt Q9Y572). The data set can be described thus: Inhibition of full length human GST-tagged RIPK3 expressed in Spodoptera frugiperda Sf9 cells after 30 mins by scintillation and luminescence counting method in the presence of [gamma-33P]ATP.
The target of data set [5] is Glycogen synthase kinase-3 (Sus scrofa, UniProt B2LUN4+I6LNT8). Description: Inhibition of porcine brain GSK-3 alpha/beta using GS-1 substrate after 30 mins by scintillation and luminescence counting method in the presence of [gamma-33P]ATP.
Another data set deals with Toxoplasma gondii. The data set can be described thus: Antiparasitic activity against Toxoplasma gondii RH tachyzoite expressing beta-galactosidase assessed as inhibition of tachyzoite invasion into human foreskin fibroblast host cells after 96 hrs by colorimetric microtitre assay. The format is functional, organism-based. The method, boiled down:
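Invasion of HFF host cells by a recombinant T. gondii strain carrying bacterial β-galactosidase was judged indirectly from parasite growth inhibition in a colorimetric microtiter format.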

Data set [6] is described as follows: Inhibition of wild type recombinant Toxoplasma gondii CDPK1 using syntide-2 substrate after 30 mins by Kinase-Glo luminescent assay. In general terms: Kinase-Glo reads ATP consumption through a luciferase reaction.
The target in data set [7] is Cyclin-dependent kinase 5/CDK5 activator 1 (Homo sapiens, UniProt Q00535). Description: Inhibition of human recombinant CDK5/P25 expressed in Escherichia coli using histone H1 substrate after 30 mins by scintillation and luminescence counting method in presence of [gamma-33P]ATP.
Data set [8] is described as follows: Lipophilicity, log P of the compound. It is filed as physicochemical. As to conditions: octanol/water.

Structures are written as SMILES. A value given as a limit tells only on which side of the number the result lay.

Sequence of Cyclin-dependent kinase 5/CDK5 activator 1 (Q00535 whole entry): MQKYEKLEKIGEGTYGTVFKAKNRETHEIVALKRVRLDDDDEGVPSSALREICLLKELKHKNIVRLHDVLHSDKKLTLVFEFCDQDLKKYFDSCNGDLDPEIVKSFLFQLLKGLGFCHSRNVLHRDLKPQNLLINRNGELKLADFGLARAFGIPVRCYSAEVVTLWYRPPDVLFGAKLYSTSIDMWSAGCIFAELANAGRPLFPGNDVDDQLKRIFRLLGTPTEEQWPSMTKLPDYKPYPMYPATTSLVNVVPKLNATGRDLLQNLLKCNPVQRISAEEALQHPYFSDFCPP
Sequence of Cyclin-dependent kinase 5/CDK5 activator 1 (Q15078 whole entry, further chain): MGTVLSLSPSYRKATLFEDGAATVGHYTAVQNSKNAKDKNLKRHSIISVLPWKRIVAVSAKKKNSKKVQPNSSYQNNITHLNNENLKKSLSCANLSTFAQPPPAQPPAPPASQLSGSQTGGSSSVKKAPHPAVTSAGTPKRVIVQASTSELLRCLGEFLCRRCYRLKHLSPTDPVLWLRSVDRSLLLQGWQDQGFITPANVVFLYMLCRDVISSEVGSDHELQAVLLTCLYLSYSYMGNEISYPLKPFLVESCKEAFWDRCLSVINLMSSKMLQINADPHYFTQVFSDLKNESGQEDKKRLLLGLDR
Sequence of Receptor-interacting serine/threonine-protein kinase 3 (Q9Y572 whole entry): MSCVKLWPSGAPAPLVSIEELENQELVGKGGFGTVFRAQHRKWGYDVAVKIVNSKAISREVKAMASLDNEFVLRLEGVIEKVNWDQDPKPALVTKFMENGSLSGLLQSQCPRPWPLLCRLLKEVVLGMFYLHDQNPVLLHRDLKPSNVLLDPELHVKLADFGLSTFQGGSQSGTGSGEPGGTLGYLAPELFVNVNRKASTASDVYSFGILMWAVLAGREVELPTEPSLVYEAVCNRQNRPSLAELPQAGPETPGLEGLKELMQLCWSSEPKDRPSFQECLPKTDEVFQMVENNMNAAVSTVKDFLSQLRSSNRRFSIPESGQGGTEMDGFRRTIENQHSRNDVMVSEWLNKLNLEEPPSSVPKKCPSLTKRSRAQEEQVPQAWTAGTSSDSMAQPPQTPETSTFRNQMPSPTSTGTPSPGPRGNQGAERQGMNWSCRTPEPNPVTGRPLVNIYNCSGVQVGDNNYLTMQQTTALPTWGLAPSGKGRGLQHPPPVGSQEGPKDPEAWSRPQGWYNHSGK

As for `COc1ccc2c(-c3nc4ccc(N5CCN(C)CC5)nn4c3-c3ccncc3)cccc2c1`, the IC50 is greater than 10 µM in [1]; greater than 10 µM in [2]; 1.2 µM in [4]; greater than 10 µM in data set [5]; 0.5 µM in data set [6]; greater than 10 µM in data set [7]. The CC50 at 96 h in data set [3] was 20.9 µM. Further, the EC50 with Toxoplasma gondii was found to be 2.21 µM.

In the case of `CN1CCN(c2ccc3nc(-c4cccc5c4OCO5)c(-c4ccncc4)n3c2)CC1`, the IC50 in data set [1] was greater than 10 µM; in [2], greater than 10 µM; in [4], greater than 10 µM; in [5] it was greater than 10 µM; in data set [6], 0.85 µM; in [7], greater than 10 µM. In addition, in data set [3], the half-maximal cytotoxic concentration (CC50) at 96 h was greater than 50 µM. Besides, the EC50 with Toxoplasma gondii is greater than 5 µM.

In the case of `CN1CCN(c2ccc3nc(-c4ccc(C(=O)N5CCOCC5)cc4)c(-c4ccncc4)n3n2)CC1`, the concentration for half-maximal inhibition (IC50) in [1] is greater than 10 µM; in [2] it was greater than 10 µM; in data set [4] it was greater than 10 µM; in [5], greater than 10 µM; in data set [6] it was greater than 5 µM; in [7], greater than 10 µM. Further, the CC50 at 96 h in data set [3] is 14.1 µM. Moreover, the EC50 in the data set with Toxoplasma gondii was greater than 5 µM.

As to `CN1CCN(c2ccc3nc(-c4ccc(-c5ccccc5)cc4)c(-c4ccncc4)n3n2)CC1`, the IC50 in [1] is greater than 10 µM; in data set [2], greater than 10 µM; in [4], greater than 10 µM; in [5], greater than 10 µM; in data set [6], 3.43 µM; in data set [7] it was greater than 10 µM. For the same compound, the CC50 at 96 h in [3] was determined as 13.7 µM. Further, the EC50 in the data set on Toxoplasma gondii is greater than 5 µM.

As for `CN1CCN(c2ccc3nc(-c4cccc5c4OCCO5)c(-c4ccncc4)n3n2)CC1`, the IC50 in data set [1] is greater than 10 µM; in data set [2], 2 µM; in data set [4] it was greater than 10 µM; in data set [5] it was greater than 10 µM; in data set [6], 1.23 µM; in data set [7] it was greater than 10 µM. Also, in data set [3], the CC50 at 96 h was greater than 50 µM. Besides, the EC50 in the data set with Toxoplasma gondii was determined as 0.94 µM.

In data set [8], `c1cc2c(c(-c3nc4cccnn4c3-c3ccncc3)c1)OCO2` came in with a logP of 5. For the same compound, the IC50 was greater than 10 µM in data set [1]; 2.4 µM in data set [2]; 5.5 µM in [4]; 3.5 µM in [5]; 0.22 µM in data set [6]; greater than 10 µM in data set [7]. Besides, in data set [3], the CC50 at 96 h was found to be 8.2 µM. Besides, in the data set on Toxoplasma gondii, the EC50 was 1.28 µM.

In data set [8], `CN1CCN(c2ccc3nc(-c4ccc(-c5ccccc5)s4)c(-c4ccncc4)n3n2)CC1` returned a logP of 5. Further, the IC50 in [1] is greater than 10 µM; in data set [2] it was greater than 10 µM; in data set [4], greater than 10 µM; in data set [5], greater than 10 µM; in data set [6], 3.58 µM; in [7], greater than 10 µM. In addition, the CC50 at 96 h in data set [3] is 6.8 µM. Further, the EC50 with Toxoplasma gondii worked out at 3.07 µM.

Take `CCc1nc(N)nc(N)c1-c1ccc(Cl)cc1` [PYRIMETHAMINE]: the CC50 at 96 h in [3] is greater than 50 µM. Besides, in the data set with Toxoplasma gondii, the EC50 was found to be 0.34 µM.

For `CN1CCN(c2ccc3nc(-c4cccc5c4OCO5)c(-c4ccccc4)n3n2)CC1`, the IC50 was greater than 10 µM in data set [1]; no less than 10 µM in [2]; greater than 10 µM in data set [4]; 2.2 µM in [5]; 5.4 µM in data set [6]; greater than 10 µM in data set [7]. In addition, in [3], the CC50 at 96 h worked out at 21.9 µM. For the same compound, the EC50 in the data set on Toxoplasma gondii was found to be 1.9 µM.

On to `CN1CCN(c2ccc3nc(-c4cccc(-c5ccccc5)c4)c(-c4ccncc4)n3n2)CC1`, for which the half-inhibitory concentration (IC50) in data set [1] is greater than 10 µM; in data set [2] it was greater than 10 µM; in data set [4], 0.45 µM; in [5], greater than 10 µM; in data set [6] it was 0.44 µM; in [7] it was greater than 10 µM. Besides, the cytotoxic concentration (CC50) at 96 h in data set [3] was 10.9 µM. Moreover, the EC50 in the data set on Toxoplasma gondii amounted to 1 µM.

As for `CN1CCN(c2ccc3nc(-c4cccc(C(=O)N5CCOCC5)c4)c(-c4ccncc4)n3n2)CC1`, in data set [8], the logP was less than 3. Also, the IC50 was 3.9 µM in [1]; greater than 10 µM in [2]; greater than 10 µM in data set [4]; greater than 10 µM in data set [5]; 3.05 µM in data set [6]; greater than 10 µM in data set [7]. Further, the CC50 at 96 h in data set [3] turned out to be 6.4 µM. Further, the EC50 in the data set with Toxoplasma gondii was greater than 5 µM.

As to `COc1cccc(-c2nc3ccc(N4CCN(C)CC4)nn3c2-c2ccncc2)c1`, the IC50 in data set [1] is greater than 10 µM; in [2], 0.4 µM; in data set [4] it was no less than 10 µM; in [5], 8.8 µM; in data set [6], 0.009 µM; in data set [7], greater than 10 µM. Besides, the CC50 at 96 h in data set [3] turned out to be 38 µM. Moreover, the EC50 in the data set on Toxoplasma gondii was found to be 0.05 µM.

With `CN1CCN(c2ccc3nc(-c4cccc(-c5cccs5)c4)c(-c4ccncc4)n3n2)CC1`, the logP in data set [8] was found to be 5. Further, the IC50 is greater than 10 µM in data set [1]; 3.1 µM in data set [2]; 0.27 µM in [4]; 10 µM in data set [5]; 0.37 µM in data set [6]; greater than 10 µM in data set [7]. Moreover, the CC50 at 96 h in data set [3] was determined as 6.7 µM. Besides, in the data set with Toxoplasma gondii, the EC50 came out at 1.42 µM.

Consider `CN1CCN(c2ccc3nc(-c4ccc5c(c4)OCO5)c(-c4ccncc4)n3n2)CC1`, for which the IC50 was greater than 10 µM in data set [1]; 0.15 µM in data set [2]; 7.6 µM in data set [4]; greater than 10 µM in data set [5]; 0.15 µM in [6]; greater than 10 µM in data set [7]. Further, the CC50 at 96 h in data set [3] was determined as 17.5 µM. Also, in the data set on Toxoplasma gondii, the EC50 stood at 0.63 µM.

For the compound `CN1CCN(c2ccc3nc(-c4ccc5c(c4)OCCO5)c(-c4ccncc4)n3n2)CC1`, in data set [8], the logP was less than 3. Besides, the IC50 in data set [1] was greater than 10 µM; in [2], no less than 10 µM; in data set [4] it was greater than 10 µM; in data set [5], greater than 10 µM; in data set [6], 0.11 µM; in data set [7], greater than 10 µM. For the same compound, in [3], the CC50 at 96 h worked out at 7.6 µM. Further, the EC50 in the data set on Toxoplasma gondii worked out at 0.49 µM.

On to `CN1CCN(c2ccc3nc(-c4cccc5c4OCO5)c(-c4cccnc4)n3n2)CC1`, for which the IC50 is greater than 10 µM in data set [1]; greater than 10 µM in data set [2]; greater than 10 µM in data set [4]; greater than 10 µM in data set [5]; 6.5 µM in data set [6]; greater than 10 µM in [7]. Moreover, the cytotoxic concentration (CC50) at 96 h in data set [3] amounted to 35.9 µM. Also, the EC50 in the data set on Toxoplasma gondii is greater than 5 µM.

Take `CC1CN(c2ccc3nc(-c4cccc5c4OCO5)c(-c4ccncc4)n3n2)CC(C)N1C` (configuration not stated): in [3], the CC50 at 96 h is greater than 50 µM. Moreover, the EC50 with Toxoplasma gondii stood at 0.63 µM. The IC50 in data set [6] is 0.63 µM.

`CN1CCN(c2ccc3nc(-c4ccc5ncsc5c4)c(-c4ccncc4)n3n2)CC1`: the IC50 is greater than 10 µM in data set [1]; 0.95 µM in data set [2]; greater than 10 µM in [4]; greater than 10 µM in data set [5]; 0.4 µM in data set [6]; greater than 10 µM in [7]. The CC50 at 96 h in data set [3] was determined as 17.5 µM. In the data set on Toxoplasma gondii, the 50% effective concentration (EC50) stood at 1.66 µM.

As for `CCOc1ccc2c(-c3nc4ccc(N5CCN(C)CC5)nn4c3-c3ccncc3)cccc2c1`, in data set [8], the log partition coefficient (logP) was 5. Besides, the IC50 in data set [1] is greater than 10 µM; in [2], greater than 10 µM; in data set [4], 1.7 µM; in data set [5] it was greater than 10 µM; in data set [6] it was 0.91 µM; in data set [7], greater than 10 µM. Also, the CC50 at 96 h in [3] is 7.6 µM. Also, the EC50 in the data set on Toxoplasma gondii was determined as 1.71 µM.

In general, IC50 refers to the concentration that inhibits the measured activity by half. By CC50 is commonly meant the concentration at which the toxic effect on the cells reaches its halfway point. For orientation: EC50 means the concentration that produces a half-maximal response. The term logP denotes the decadic logarithm of the partition coefficient of the neutral form, usually between octanol and water. Low values mean a more hydrophilic compound, high ones a more lipophilic compound.
